Published values of several laboratories.

Cc1ccc(CNC(=O)c2nc(-c3ccccc3)c3cccnc3c2O)cc1 — EC50 (Human betaherpesvirus 5; viral replication, inhibitor; HFF): 31 µM
Cc1sc2[nH]c(=O)n(O)c(=O)c2c1C — inhibition (Human betaherpesvirus 5; viral replication, inhibitor; 10 µM, 7 days): -5.1%
COc1cccc(-c2nc(C(=O)NCc3ccc(C)cc3)c(O)c3ncccc23)c1 — EC50 (Human betaherpesvirus 5; viral replication, inhibitor; HFF): 24 µM
O=c1[nH]c2c(-c3ccccc3)csc2c(=O)n1O — inhibition (Human betaherpesvirus 5; viral replication, inhibitor; 10 µM, 7 days): 5.3%
Nc1ccn(C[C@@H](CO)OCP(=O)(O)O)c(=O)n1 — IC50 (Human betaherpesvirus 5; viral replication): 0.28 µM
O=C(Cn1ccnc1[N+](=O)[O-])NCc1ccccc1 — IC50 (Trypanosoma cruzi; parasite growth; rat Myoblast, TULAHUEN; intracellular, amastigote): 0.352 µg/mL
O=C1c2ccccc2C(c2ccccc2)C(=O)N1OCc1ccccc1 (stereo not shown) — inhibition (Human betaherpesvirus 5; viral replication, inhibitor; 10 µM, 7 days): 12%
Nc1ncnc2c([C@@H]3N[C@H](CO)[C@@H](O)[C@H]3O)c[nH]c12 — inhibition (human respiratory syncytial virus; viral replication, inhibitor; MA104; 0.9 µM): 0%
O=S(=O)(c1ccc(-c2ccc3ncnc(Nc4ccc(OCc5ccccc5)c(Cl)c4)c3c2)cc1)N1CCOCC1 — inhibition (Trypanosoma cruzi; parasite growth, absorbance; NIH3T3, TULAHUEN; 10 µM, intracellular, amastigote): 9%
Cc1ccc(CNC(=O)c2nc(Cl)c3cccnc3c2O)cc1 — EC50 (Human betaherpesvirus 5; viral replication, inhibitor; HFF): 21 µM
